From ChEMBL document CHEMBL5126598, “Defined stereoisomers of 2″-amino NAD+ and their activity against human sirtuins and a bacterial (ADP-ribosyl) transferase” (Bioorg Med Chem, 2022)

How the values were obtained:
[1] = Chemical stability of the compound in sirtuin assay buffer at pH 8.0 assessed as nicotinamide cleavage measured every 30 mins for 4 hrs by HPLC analysis; format: physicochemical; conditions: read-out: Activity
[2] = target: T1, SIRT2 (NAD-dependent protein deacetylase sirtuin-2) (Homo sapiens, UniProt Q8IXJ6); experiment: Chemical stability of the compound in sirtuin assay buffer at pH 8.0 assessed as human SIRT2 mediated nicotinamide cleavage measured upto 4 hrs in the presence of ZMAL substrate by HPLC analysis; format: ADME; conditions: pH 8, probe ZMAL substrate, read-out: Activity
T1 sequence (Q8IXJ6 whole entry): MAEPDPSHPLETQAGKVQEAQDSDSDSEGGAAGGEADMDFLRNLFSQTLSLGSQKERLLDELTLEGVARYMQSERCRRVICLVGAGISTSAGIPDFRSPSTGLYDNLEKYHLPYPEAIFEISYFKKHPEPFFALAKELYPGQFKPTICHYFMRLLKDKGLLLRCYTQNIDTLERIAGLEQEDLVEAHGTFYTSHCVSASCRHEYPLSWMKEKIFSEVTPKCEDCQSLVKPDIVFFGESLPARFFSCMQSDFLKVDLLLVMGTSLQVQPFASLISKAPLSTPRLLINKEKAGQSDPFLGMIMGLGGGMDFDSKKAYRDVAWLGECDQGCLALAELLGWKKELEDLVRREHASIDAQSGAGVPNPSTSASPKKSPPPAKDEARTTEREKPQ

[3] = target: T2, NAD-dependent protein deacetylase sirtuin-1 (Homo sapiens) (UniProt Q96EB6); experiment: Inhibition of human SIRT1 using fluorogenic ZMAL as substrate at 250 uM incubated for 4 hrs in the presence of beta-NAD+ as cofactor by fluorescence based microplate reader analysis relative to control
T2 sequence (whole entry): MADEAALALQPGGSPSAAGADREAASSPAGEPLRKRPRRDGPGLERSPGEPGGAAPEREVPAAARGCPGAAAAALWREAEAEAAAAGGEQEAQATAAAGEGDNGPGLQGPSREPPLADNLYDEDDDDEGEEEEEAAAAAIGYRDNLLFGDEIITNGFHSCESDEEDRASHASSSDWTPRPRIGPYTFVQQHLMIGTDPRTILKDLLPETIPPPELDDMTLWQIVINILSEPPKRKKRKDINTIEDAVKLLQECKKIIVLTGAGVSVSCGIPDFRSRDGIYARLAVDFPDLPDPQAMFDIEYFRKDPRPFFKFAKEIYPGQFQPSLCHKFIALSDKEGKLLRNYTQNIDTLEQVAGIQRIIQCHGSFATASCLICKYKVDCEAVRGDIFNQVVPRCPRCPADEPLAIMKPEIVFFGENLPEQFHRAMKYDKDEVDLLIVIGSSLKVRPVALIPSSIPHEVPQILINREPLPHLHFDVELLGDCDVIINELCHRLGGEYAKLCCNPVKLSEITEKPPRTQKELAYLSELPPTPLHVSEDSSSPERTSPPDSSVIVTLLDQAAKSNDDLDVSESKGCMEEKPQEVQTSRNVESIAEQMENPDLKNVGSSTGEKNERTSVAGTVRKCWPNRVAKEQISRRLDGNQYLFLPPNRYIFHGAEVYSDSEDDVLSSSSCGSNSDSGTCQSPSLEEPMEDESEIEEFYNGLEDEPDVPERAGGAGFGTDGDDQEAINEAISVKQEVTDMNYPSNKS
Method in brief: (§1)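 Recombinant SIRT1, SIRT2 or SIRT3 (0.5 U) in 50 mM Tris/HCl, 137 mM NaCl, 2.7 mM KCl with ZMAL 10.5 μM, β-NAD+ 500 μM and 8.3% (v/v) DMSO (final), plus compound; 4 h at 37 °C with shaking. Trypsin stop solution containing 8 mM nicotinamide added, 20 min at 37 °C, then fluorescence read. Single concentrations tested first; IC50 only for near-complete inhibitors; means of 3 experiments.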

[4] = target: T2, NAD-dependent protein deacetylase sirtuin-1 (Homo sapiens); experiment: Inhibition of human SIRT1 using fluorogenic ZMAL as substrate at 100 uM incubated for 4 hrs in the presence of beta-NAD+ as cofactor by fluorescence based microplate reader analysis relative to control; method in brief: as §1
[5] = target: T3, NAD-dependent protein deacetylase sirtuin-2 (Homo sapiens, UniProt Q8IXJ6); experiment: Inhibition of human SIRT2 using fluorogenic ZMAL as substrate incubated for 4 hrs in the presence of beta-NAD+ as cofactor by fluorescence based microplate reader analysis; method in brief: as §1
T3 sequence (Q8IXJ6 whole entry): T1 sequence (Q8IXJ6 whole entry)

[6] = target: T4, NAD-dependent protein deacetylase sirtuin-3, mitochondrial (Homo sapiens) (UniProt Q9NTG7); experiment: Inhibition of human SIRT3 using fluorogenic ZMAL as substrate at 250 uM incubated for 4 hrs in the presence of beta-NAD+ as cofactor by fluorescence based microplate reader analysis relative to control; method in brief: as §1
T4 sequence (whole entry): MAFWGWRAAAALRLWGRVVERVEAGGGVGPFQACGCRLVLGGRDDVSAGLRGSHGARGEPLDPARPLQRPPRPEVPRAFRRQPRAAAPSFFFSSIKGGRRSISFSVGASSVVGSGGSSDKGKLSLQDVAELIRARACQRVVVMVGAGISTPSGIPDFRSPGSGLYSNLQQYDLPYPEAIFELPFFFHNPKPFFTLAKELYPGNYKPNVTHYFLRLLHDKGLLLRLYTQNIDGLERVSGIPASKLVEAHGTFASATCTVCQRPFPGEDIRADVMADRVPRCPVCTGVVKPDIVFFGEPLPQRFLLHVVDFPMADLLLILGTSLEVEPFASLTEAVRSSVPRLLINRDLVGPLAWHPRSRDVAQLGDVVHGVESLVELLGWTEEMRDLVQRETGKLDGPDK

[7] = target: T4, NAD-dependent protein deacetylase sirtuin-3, mitochondrial (Homo sapiens); experiment: Inhibition of human SIRT3 using fluorogenic ZMAL as substrate at 100 uM incubated for 4 hrs in the presence of beta-NAD+ as cofactor by fluorescence based microplate reader analysis relative to control; method in brief: as §1
[8] = system: Photorhabdus luminescens; experiment: Displacement of [32P]NAD+ from Photorhabdus luminescens TccC3hvr ART domain assessed as inhibition of ADP-ribosylation of alpha-skeletal muscle actin preincubated for 15 mins followed by TccC3hvr addition and measured after 6 mins by SDS-PAGE based autoradiography; conditions: dose 10-100 µM, time 21.0 min, DDE = dose-dependent effect
Method in brief: (§2)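 α-Skeletal muscle actin 1 μM with 1 μM NAD+ plus [32P]NAD+ (0.5 μCi per sample) in G buffer (5 mM Tris-HCl, 0.2 mM CaCl2, 0.2 mM ATP, 0.5 mM DTT, pH 8.0). Compound (10, 30 or 100 μM) preincubated 15 min at 21 °C, then 70 nM TccC3hvr ART domain added; 6 min at 21 °C, stopped with SDS Laemmli buffer. SDS-PAGE (12.5%), autoradiography; % inhibition versus control.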

[9] = system: Photorhabdus luminescens; experiment: Displacement of [32P]NAD+ from Photorhabdus luminescens TccC3hvr ART domain assessed as inhibition of ADP-ribosylation of alpha-skeletal muscle actin at 100 uM preincubated for 15 mins followed by TccC3hvr addition and measured after 6 mins by SDS-PAGE based autoradiography; conditions: time 21.0 min; method in brief: as §2
[10] = target: T5, NAD-dependent protein deacetylase sirtuin-1 (Homo sapiens, UniProt Q96EB6); experiment: Inhibition of human SIRT1 using fluorogenic ZMAL as substrate incubated for 4 hrs in the presence of beta-NAD+ as cofactor by fluorescence based microplate reader analysis; method in brief: as §1
T5 sequence (Q96EB6 whole entry): T2 sequence (whole entry)

[11] = target: T4, NAD-dependent protein deacetylase sirtuin-3, mitochondrial (Homo sapiens); experiment: Inhibition of human SIRT3 using fluorogenic ZMAL as substrate at 1 mM incubated for 4 hrs in the presence of beta-NAD+ as cofactor by fluorescence based microplate reader analysis relative to control; method in brief: as §1
[12] = target: T6, NAD-dependent protein deacetylase sirtuin-2 (Homo sapiens) (UniProt Q8IXJ6); experiment: Inhibition of human SIRT2 using fluorogenic ZMAL as substrate at 250 uM incubated for 4 hrs in the presence of beta-NAD+ as cofactor by fluorescence based microplate reader analysis relative to control; method in brief: as §1
T6 sequence (whole entry): T1 sequence (Q8IXJ6 whole entry)

[13] = Chemical stability of the compound in sirtuin assay buffer at pH 8.0 assessed as nicotinamide cleavage measured every 60 mins for 4 hrs by HPLC analysis; format: physicochemical; conditions: read-out: Activity

NC(=O)c1ccc[n+]([C@@H]2O[C@H](COP(=O)(O)OP(=O)(O)OC[C@H]3O[C@@H](n4cnc5c(N)ncnc54)[C@H](O)[C@@H]3O)[C@@H](O)[C@H]2N)c1
degraded at 4 h [1]: 8.4%
metabolised at 4 h [2]: 15.1%
inhibition [3]: 65%
inhibition [4]: 18%
IC50 [5]: 151 µM
inhibition [6]: 19%
inhibition [7]: 12%
inhibition [8]: Dde
inhibition [9]: 77%

NC(=O)c1ccc[n+]([C@@H]2O[C@H](COP(=O)(O)OP(=O)(O)OC[C@H]3O[C@@H](n4cnc5c(N)ncnc54)[C@H](O)[C@@H]3O)[C@@H](O)[C@@H]2N)c1
IC50 [10]: 176 µM
IC50 [5]: 153 µM
inhibition [11]: 47%

[N-]=[N+]=N[C@@H]1C([n+]2cccc(C(N)=O)c2)O[C@H](COP(=O)(O)OP(=O)(O)OC[C@H]2O[C@@H](n3cnc4c(N)ncnc43)[C@H](O)[C@@H]2O)[C@H]1O (stereo partly specified)
inhibition [12]: 21%
inhibition [6]: 34%

NC(=O)c1ccc[n+]([C@H]2O[C@H](COP(=O)(O)OP(=O)(O)OC[C@H]3O[C@@H](n4cnc5c(N)ncnc54)[C@H](O)[C@@H]3O)[C@@H](O)[C@H]2N)c1
degraded at 4 h [13]: 4.1%
metabolised at 4 h [2]: 4.1%
inhibition [3]: 63%
inhibition [4]: 13%
IC50 [5]: 118 µM
inhibition [6]: 13%
inhibition [7]: 8%
